Bioassay records as filed in PubChem BioAssay.
In the library only some 3.5% were active in any assay of this set; here they are far more common.
RGS4 inh: human RGS4 inhibition; B-score at 10 µM; AID 463165; HEK293 M3R/RGS4 inducible, Fluo-4 calcium flux; hits give high values; triggered by carbachol at its EC20; actives 0.45% (n = 310,000);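 active means B-score, a plate-corrected calcium signal, over three deviations above library mean, with baseline fluorescence within five deviations of library mean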;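 further: RGS4 expression induced by doxycycline in cells with stable M3 receptor; B-score is computed from the integrated fluorescence ratio over baseline after carbachol; higher B-score means a larger calcium signal and so more RGS4 inhibition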
Target sequence (P49798 whole entry, looked up): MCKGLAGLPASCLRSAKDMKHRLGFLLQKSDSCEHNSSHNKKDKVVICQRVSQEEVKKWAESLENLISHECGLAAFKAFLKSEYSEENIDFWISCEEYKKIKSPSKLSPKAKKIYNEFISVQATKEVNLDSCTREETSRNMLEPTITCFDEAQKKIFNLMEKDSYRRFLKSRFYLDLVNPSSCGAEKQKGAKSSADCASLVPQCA
MrgX1 ag: activates human MrgX1 receptor signaling | B-score at 10 µM | Q96LB2 | MrgX1-HEK293 cells, Fluo-4 calcium fluorescence, agonist mode; hits give high values | actives 0.44% (n = 310,000);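 active means calcium response B-score plate-corrected fluorescence ratio at least 3 library SD, with starting fluorescence B-score inside 5 SD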
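Test system: HEK293 cells stably expressing human MrgX1 receptor; Input: fifteen thousand cells per well; Dosing: compound delivered in addition one of three; Schedule: overnight seeding, then 1 h dark dye loading; Technique: Fluo-4 NW calcium fluorescence; Measure: B-scored fluorescence response ratio; Controls: positive and negative controls per plate.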
RGS4 act: potentiators or activators of RGS4; AID 463111; HEK293 M3R/inducible RGS4, carbachol calcium flux Fluo4; hits give low values; actives 0.92% (n = 310,000); B-score at 10 µM;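 active means B-score of the integrated calcium signal more than 4 SD below the library mean, with starting fluorescence not abnormally high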;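 further: negative B-score means reduced calcium response which marks RGS4 activation or potentiation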
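test system = HEK293 cells with stable M3R and inducible RGS4 | schedule = recording 10 s baseline at 1 Hz, 100 s post-agonist | technique = Fluo4-AM (2 µM) calcium-flux fluorescence, kinetic read | measure = Agonist-evoked peak-minus-minimum fluorescence over baseline, integrated ratio, B score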
MrgX1 PAM: human MrgX1 positive allosteric modulation, primary screen; Q96LB2; MrgX1-HEK293, Fluo-4 calcium flux, FDSS; hits give high values; B-score at 10 µM; actives 0.63% (n = 310,000); AID 588675;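 active means plate-corrected calcium response at least 3 library SD above typical, normal starting fluorescence, not activating the receptor alone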;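 further: compound read alongside a low EC10 to EC30 dose of BAM8-22 agonist; peak minus trough fluorescence over baseline measured at the second addition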
MrgX1 antag: blocks BAM8-22 activation of human MrgX1 receptor | actives 1.3% (n = 310,000) | B-score at 10 µM | Q96LB2 | MRGX1-HEK293 calcium flux, Fluo-4, BAM8-22 antagonism; hits give low values;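 active means calcium-response B-score plate-corrected more than 3 library SD below zero, starting fluorescence within 5 deviations, no agonist response on first addition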;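 further: peak minus trough fluorescence over baseline after final BAM8-22 challenge near maximal dose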
MrgX1 antag conf: confirmation of human MrgX1 receptor antagonists; actives 19% (n = 2,300); MrgX1-HEK293, BAM8-22 calcium flux, Fluo-4; hits give low values; shares compounds with MrgX1 antag; remaining BAM8-22 calcium response % of control (hits give low values), % at 10 µM;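 active means remaining agonist calcium response no higher than 100% minus 3 SD of agonist-only control wells, with starting fluorescence near control levels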;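 further: agonist BAM8-22 given at a near maximal EC90 to ECmax level; peak minus minimum fluorescence divided by baseline after agonist addition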
HEK293 Ca flux: activity in parental HEK293 cells lacking MrgX1; shares compounds with MrgX1 antag; Fluo-4 calcium fluorescence, FDSS; fluorescence ratio F(max-min)/F0 at 10 µM; actives 2% (n = 4,000);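 active means duplicate-averaged calcium fluorescence ratio at least three times the standard deviation of buffer wells, a nonspecific response in parental cells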
HEK293 Ca counter: MrgX1 allosteric activator counter-screen hit in parental HEK293 cells. parental HEK293 calcium flux, Fluo-4 fluorescence ratio; hits give high values. shares compounds with MrgX1 antag. actives 0.4% (n = 4,000). AID 624114. fluorescence ratio F(max-min)/F0 at 10 µM;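 active means calcium fluorescence ratio, averaged over duplicates, at least 3 SD of the buffer-well ratio, meaning a nonspecific response in receptor-free cells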;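 further: untransfected parental HEK293 lacking MrgX1 used as counterscreen for MrgX1 allosteric activators; fluorescence change taken during the second addition on a kinetic imager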
HEK293 Ca cntr2: MrgX1 activator counter-screen hit in parental HEK293 cells; shares compounds with MrgX1 antag; Fluo-4 calcium fluorescence (FDSS); hits give high values; fluorescence ratio F(max-min)/F0 at 10 µM; actives 8.7% (n = 4,000);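 active means calcium fluorescence ratio at least three times the spread of buffer wells, meaning a non-specific response in parental cells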
* marks the source's active call; other numbers are inactive results; i = inactive; x = no result given.

SMILES	RGS4 inh	MrgX1 ag	RGS4 act	MrgX1 PAM	MrgX1 antag	MrgX1 antag conf	HEK293 Ca flux	HEK293 Ca counter	HEK293 Ca cntr2
CCCN1C2CCCC1CC(NC(=O)NC1CCCCC1)C2 (configuration not stated)	i	i	i	i	i	x	x	x	x
CC1(C)NC(=O)N(CC(O)CN(c2ccccc2)S(=O)(=O)c2ccccc2[N+](=O)[O-])C1=O (configuration not stated)	i	i	i	i	i	x	x	x	x
CCc1ccc(NC(=O)C2CC=CCC2C(=O)O)cc1 (configuration not stated)	i	i	i	i	i	x	x	x	x
Oc1c(Cl)cc(Cl)cc1/C=C/c1ccc2cccc(O)c2n1	i	i	i	i	-7.7*	i	i	i	i
COc1ccc(C(=O)Nc2nc(-c3cccs3)cs2)cc1	i	i	i	i	-7.6*	i	i	i	i
C=C1c2ccccc2NC(=O)N1c1ccc(C)cc1	i	i	i	i	-8.7*	i	i	i	i
CCOC(=O)N1CCN(C(=O)C2COc3ccccc3O2)CC1 (configuration not stated)	i	i	i	i	-7.8*	i	i	i	i
Cc1ccc(C)c(NCCC#N)c1	i	i	i	i	i	x	x	x	x
COC(=O)c1ccc(NC(=O)CN2CCN(c3ccccc3)CC2)cc1	i	i	i	i	-6.7*	i	i	i	i
CC(/C=C1\SC(=S)N(C(C(=O)O)c2ccccc2)C1=O)=C\c1ccccc1 (configuration not stated)	i	i	-7.4*	i	-14*	i	i	i	i
CC1CCc2sc(C(=O)OCC(=O)NCc3ccc(F)cc3)cc2C1 (configuration not stated)	i	i	i	i	-21*	i	i	i	i
COc1ccc(-n2c(=S)[nH]c3cc(C(=O)Nc4ccc(C)c(F)c4)ccc3c2=O)c(OC)c1	i	i	i	i	-5*	i	i	i	i
COc1cc(C2C3=C(CC(C)(C)CC3=O)N(C)C3=C2C(=O)CC(C)(C)C3)cc(Br)c1O	i	i	i	i	i	x	x	x	x
CCC(=C(c1ccc(OC)cc1)c1ccc(OC)cc1)c1cn(CC(O)CN2CCN(C)CC2)c2ccccc12 (configuration not stated)	x	i	x	i	i	x	x	x	x
COC(=O)c1ccc(NC(=O)CSc2ccccc2)cc1	i	i	i	i	-5.9*	i	i	i	i
Cc1cc(S(=O)(=O)Nc2ccc(C(=O)N3CCN(c4ccccc4O)CC3)cc2)ccc1F	i	i	i	i	-4.7*	82%*	i	i	i
O=C(Cn1sc2ccccc2c1=O)N1CCN(C(=O)c2ccco2)CC1	i	i	i	i	i	x	x	x	x
CC(=O)NC(=S)Nc1ccc2oc(=O)ccc2c1	i	i	i	i	i	x	x	x	x
COc1ccc(S(=O)(=O)N2CCCC(C(=O)NC3CC3)C2)cc1OC (configuration not stated)	i	i	i	i	i	x	x	x	x
CCOc1ccc(OCCn2c(S(=O)(=O)O)nc3c(N)ncnc32)cc1	i	i	i	i	i	x	x	x	x
CC(=O)c1ccc(NC(=O)c2cnn3c(C(F)F)cc(C4CC4)nc23)cc1	i	i	i	i	-5*	i	i	i	i
